# In ChEMBL document CHEMBL1649314, “Experimental murine scedosporiosis: histopathology and azole treatment” (2010):
# Active and inactive are the calls of the source. The rule behind the calls is not given here.
# Legend:
# Scedosporium apiospermum [1] = assay: Antifungal activity against Scedosporium apiospermum CBS 117407 infected in immunosuppressed OF1 mouse assessed as reduction in kidney fungal burden at 1.5 mg/kg/day, ip administered 24 hrs postinfection for 10 days measured after 20 days; type: functional, organism-based
# Scedosporium aurantiacum [2] = assay: Antifungal activity against Scedosporium aurantiacum IHEM 15458 infected in immunosuppressed OF1 mouse assessed as reduction in kidney fungal burden at 1.5 mg/kg/day, ip administered 24 hrs postinfection measured on day 4 postinfection
# Scedosporium boydii [3] = assay: Antifungal activity against Scedosporium boydii FMR 8627 infected in immunosuppressed OF1 mouse assessed as reduction in kidney fungal burden at 1.5 mg/kg/day, ip administered 24 hrs postinfection for 10 days measured after 20 days; type: functional, organism-based
# Scedosporium apiospermum [4] = assay: Antifungal activity against Scedosporium apiospermum IHEM 14464 infected in immunosuppressed OF1 mouse assessed as prolonged survival of mouse at 1.5 mg/kg/day, ip administered 24 hrs postinfection for 10 days measured after 20 days; type: functional, organism-based
# How it was run: (§1)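 Male OF1 mice immunosuppressed 1 day before infection with cyclophosphamide 200 mg/kg i.p. plus 5-fluorouracil 150 mg/kg i.v. Infection: 1 × 10^4 CFU of PDA-grown conidia in 0.2 ml saline via lateral tail vein. Treatment 1.5 mg/kg/day i.p., started 24 h post-challenge, given for 10 days; 10 mice/group; checked daily to day 20. Kaplan-Meier mean survival, log rank test.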
# Scedosporium boydii [5] = assay: Antifungal activity against Scedosporium boydii FMR 8627 infected in immunosuppressed OF1 mouse assessed as prolonged survival of mouse at 1.5 mg/kg/day, ip administered 24 hrs postinfection for 10 days measured after 20 days; type: functional, organism-based; how it was run: as §1
# Scedosporium boydii [6] = assay: Antifungal activity against Scedosporium boydii FMR 6694 infected in immunosuppressed OF1 mouse assessed as reduction in kidney fungal burden at 1.5 mg/kg/day, ip administered 24 hrs postinfection for 10 days measured after 20 days; type: functional, organism-based
# [7] = Antifungal activity against Scedosporium aurantiacum IHEM 15458 infected in immunosuppressed OF1 mouse assessed as prolonged survival of mouse at 1.5 mg/kg/day, ip administered 24 hrs postinfection for 10 days measured after 20 days; type: functional, organism-based; how it was run: as §1
# Scedosporium apiospermum [8] = assay: Antifungal activity against Scedosporium apiospermum IHEM 14464 by broth dilution method; type: functional
# [9] = Antifungal activity against Scedosporium aurantiacum CBS 116910 by broth dilution method; type: functional
# [10] = Antifungal activity against Scedosporium aurantiacum CBS 116910 infected in immunosuppressed OF1 mouse assessed as prolonged survival of mouse at 1.5 mg/kg/day, ip administered 24 hrs postinfection for 10 days measured after 20 days; type: functional, organism-based; how it was run: as §1
# [11] = Antifungal activity against Scedosporium aurantiacum IHEM 15458 by broth dilution method; type: functional
# Scedosporium apiospermum [12] = assay: Antifungal activity against Scedosporium apiospermum IHEM 14464 infected in immunosuppressed OF1 mouse assessed as reduction in kidney fungal burden at 1.5 mg/kg/day, ip administered 24 hrs postinfection for 10 days measured after 20 days; type: functional, organism-based
# Scedosporium boydii [13] = assay: Antifungal activity against Scedosporium boydii FMR 6694 infected in immunosuppressed OF1 mouse assessed as prolonged survival of mouse of mouse at 1.5 mg/kg/day, ip administered 24 hrs postinfection for 10 days measured after 20 days; type: functional, organism-based; how it was run: as §1
# Scedosporium boydii [14] = assay: Antifungal activity against Scedosporium boydii FMR 8627 by broth dilution method; type: functional
# Scedosporium boydii [15] = assay: Antifungal activity against Scedosporium boydii FMR 6694 by broth dilution method; type: functional
# Scedosporium apiospermum [16] = assay: Antifungal activity against Scedosporium apiospermum CBS 117407 by broth dilution method; type: functional
# Scedosporium apiospermum [17] = assay: Antifungal activity against Scedosporium apiospermum CBS 117407 infected in immunosuppressed OF1 mouse assessed as prolonged survival of mouse at 1.5 mg/kg/day, ip administered 24 hrs postinfection for 10 days measured after 20 days; type: functional, organism-based; how it was run: as §1
# Scedosporium aurantiacum [18] = assay: Antifungal activity against Scedosporium aurantiacum CBS 116910 infected in immunosuppressed OF1 mouse assessed as reduction in kidney fungal burden at 1.5 mg/kg/day, ip administered 24 hrs postinfection for 10 days measured after 20 days; type: functional, organism-based
smiles,measurement,setting,value
C[C@@H]1[C@H](O)[C@@H](C)/C=C/C=C/C=C/C=C/C=C/C=C/C=C/[C@H](O[C@@H]2O[C@H](C)[C@@H](O)[C@H](N)[C@@H]2O)C[C@@H]2O[C@](O)(C[C@@H](O)C[C@@H](O)[C@H](O)CC[C@@H](O)C[C@@H](O)CC(=O)O[C@H]1C)C[C@H](O)[C@H]2C(=O)O [AMPHOTERICIN B],Activity,Scedosporium apiospermum [1],inactive
same,Activity,Scedosporium aurantiacum [2],inactive
same,Activity,Scedosporium boydii [3],inactive
same,Activity,Scedosporium apiospermum [4],inactive
same,Activity,Scedosporium boydii [5],inactive
same,Activity,Scedosporium boydii [6],inactive
same,Activity,[7],inactive
same,MIC,Scedosporium apiospermum [8],32 µg/mL
same,MIC,[9],32 µg/mL
same,Activity,[10],inactive
same,MIC,[11],32 µg/mL
same,Activity,Scedosporium apiospermum [12],inactive
same,Activity,Scedosporium boydii [13],inactive
same,MIC,Scedosporium boydii [14],8 µg/mL
same,MIC,Scedosporium boydii [15],32 µg/mL
same,MIC,Scedosporium apiospermum [16],8 µg/mL
same,Activity,Scedosporium apiospermum [17],inactive
same,Activity,Scedosporium aurantiacum [18],inactive
